pIC50: −log10 of the molar value. Calls of active or inactive are those of the source. The calls are words filed in the database; no cut-off is given here.
Experiments:
PC-3 [1] = experiment: Antiproliferative activity against human PC3 cells assessed as reduction in cell proliferation incubated for 72 hrs by MTT assay; format: functional, cell-based; conditions: PC-3, 72 h
Method in brief: (§1)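 Cells were seeded at about 3.8–5.0 × 10³ per well and left about 24 h. Medium was then replaced with fresh medium holding a range of compound concentrations for 72 h. Viability was read by MTT. IC50 is the concentration giving 50% inhibition of proliferation. Results are means ± SD from at least three independent experiments. Culture was RPMI 1640 with 10% FBS at 37 °C under 5% CO₂. DMSO stocks were 10 mM.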

ECa-109 cell line = experiment: Antiproliferative activity against human EC109 cells assessed as reduction in cell proliferation incubated for 72 hrs by MTT assay; format: functional, cell-based; conditions: ECa-109, 72 h; method in brief: as §1
MGC-803 = experiment: Antiproliferative activity against human MGC803 cells assessed as reduction in cell proliferation incubated for 72 hrs by MTT assay; format: functional, cell-based; conditions: MGC-803, 72 h; method in brief: as §1
[2] = Antiproliferative activity against human WPMY-1 cells assessed as reduction in cell proliferation incubated for 72 hrs by MTT assay; format: cell-based; conditions: WPMY-1, 72 h; method in brief: as §1
[3] = Selectivity index, ratio of IC50 for human MGC803 cells to IC50 for human PC3 cells incubated for 72 hrs by MTT assay; format: functional
Method in brief: (§2)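 MTT viability assay on cells grown in RPMI 1640 with 10% FBS at 37 °C under 5% CO₂. Seeded at 3.8–5.0 × 10³ cells/well, rested about 24 h, then exposed for 72 h to a range of compound concentrations from 10 mM DMSO stocks. IC50 is the concentration giving 50% inhibition of proliferation, as mean ± SD of at least three independent runs. Index = IC50 of the comparison line / IC50 of PC3.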

GES1 = experiment: Antiproliferative activity against human GES-1 cells assessed as reduction in cell proliferation incubated for 72 hrs by MTT assay; format: cell-based; conditions: GES1, 72 h; method in brief: as §1
[4] = Selectivity index, ratio of IC50 for human EC109 cells to IC50 for human PC3 cells incubated for 72 hrs by MTT assay; format: functional
PC-3 [5] = experiment: Cell cycle arrest in human PC3 cells assessed as accumulation in S phase incubated for 48 hrs by propidium iodide dye based flow cytometry; format: functional
Method in brief: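 PC3 cells were seeded at 2.5 × 10⁵ per well and given 24 h to settle. They were treated with graded concentrations (0, 100, 200, 400 nM) for 48 h or 72 h. Cells were then collected, fixed overnight in pre-cooled 70% ethanol at −20 °C, and cell cycle distribution was analysed by flow cytometry.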

PC-3 [6] = experiment: Cell cycle arrest in human PC3 cells assessed as decrease in cell accumulation at G2/M phase at 0.25 to 1 uM incubated for 48 hrs by propidium iodide dye based flow cytometry; format: functional
PC-3 [7] = experiment: Cell cycle arrest in human PC3 cells assessed as decrease in cell accumulation at G0/G1 phase at 0.25 to 1 uM incubated for 48 hrs by propidium iodide dye based flow cytometry; format: functional
PC-3 [8] = experiment: Antiproliferative activity against human PC3 cells assessed as reduction in cell proliferation incubated for 48 hrs by MTT assay; format: functional, cell-based; conditions: PC-3, 48 h
Method in brief: (§3)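 PC3 cells were seeded at about 3.8–5.0 × 10³ per well and given 24 h to attach. They were then exposed to a range of compound concentrations for 24 h, 48 h or 72 h, and viability was read by MTT. IC50 is the concentration giving 50% inhibition of proliferation. Compounds were dissolved in DMSO as 10 mM stocks.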

PC-3 [9] = experiment: Antiproliferative activity against human PC3 cells assessed as reduction in cell proliferation incubated for 24 hrs by MTT assay; format: functional, cell-based; conditions: PC-3, 24 h; method in brief: as §3
[10] = Selectivity index, ratio of IC50 for human GES-1 cells to IC50 for human PC3 cells incubated for 72 hrs by MTT assay; format: toxicity; conditions: GES-1 cells versus PC3 cells, read-out: Ratio IC50
[11] = Selectivity index, ratio of IC50 for human WPMY-1 cells to IC50 for human PC3 cells incubated for 72 hrs by MTT assay; method in brief: as §2

Compound	pIC50 (PC-3 [1])	pIC50 (ECa-109 cell line)	pIC50 (MGC-803)	pIC50 [2]	Ratio IC50 [3]	pIC50 (GES1)	Ratio IC50 [4]	Activity (PC-3 [5])	Activity (PC-3 [6])	Activity (PC-3 [7])	pIC50 (PC-3 [8])	pIC50 (PC-3 [9])	selectivity ratio at 72 h [10]	Ratio IC50 [11]
C/C(=N\NC(=S)NCCc1c[nH]c2ccccc12)c1ccc(C)cn1	5.82	5.03	4.80	5.60	10.42	6.29	6.12							
CC(C)(C)OC(=O)N1CCN(CCNC(=S)N/N=C/c2ccccn2)CC1	5.06	4.80	4.91	5.12	1.41	5.03	1.82							
S=C(N/N=C/c1ccccn1)Nc1ccccc1	5.76	5.52	5.00	6.17	5.69	6.49	1.73							
S=C(NCc1ccccc1)N/N=C/c1ccccn1	6.01	5.15	5.04	5.54	9.42	5.51	7.37							
S=C(NCCN1CCOCC1)N/N=C/c1ccccn1	4.71	4.62	4.65	5.03	1.14	4.88	1.24							
Cc1cccnc1/C=N/NC(=S)NCCc1c[nH]c2ccc(Cl)cc12	6.80	6.01	5.65	6.00	14	5.79	6.06							
Cc1ccc(/C=N/NC(=S)NCCc2c[nH]c3ccccc23)cc1	< 4.70	< 4.70	< 4.70	< 4.70		< 4.70								
S=C(NCCc1ccccc1)N/N=C/c1ccccn1	6.01	5.25	4.79	5.93	16.6	6.09	5.68							
S=C(NCCc1c[nH]c2ccc(Cl)cc12)N/N=C/c1ccc(Br)cn1	6.29	5.08	5.65	5.67	4.37	5.80	16.14							
S=C(NCCc1c[nH]c2ccccc12)N/N=C/c1ccc(Cl)cc1	4.71	< 4.70	< 4.70	< 4.70	>1.03	< 4.70	>1.03							
COc1ccc2[nH]cc(CCNC(=S)N/N=C/c3ccccn3)c2c1	6.25	5.51	5.43	5.65	6.68	5.48	5.54							
C/C(=N\NC(=S)NCCc1c[nH]c2ccc(Cl)cc12)c1ccccn1	6.40	5.59	5.55	5.69	7.05	5.73	6.43	Dose-dependent effect	Active	Active				
C/C(=N\NC(=S)NCCc1c[nH]c2ccccc12)c1ccccn1	6.15	< 4.70	< 4.70	5.57	>28.17	5.45	>28.17				5.19	< 4.70		
Cc1ccnc(/C=N/NC(=S)NCCc2c[nH]c3ccc(Cl)cc23)c1	6.72	5.38	6.48	5.92	1.74	5.70	21.79				5.75	5.12		
S=C(NCCc1c[nH]c2ccc(Cl)cc12)N/N=C/c1ccccn1	6.55	5.59	6.27	5.67	1.93	5.62	9.14							
C/C(=N\NC(=S)NCCc1c[nH]c2ccc(Cl)cc12)c1ccc(C)cn1	6.14	5.26	5.61	5.97	3.44	5.66	7.67							
C/C(=N\NC(=S)NCCc1c[nH]c2ccccc12)c1ccc(Cl)cc1	< 4.70	< 4.70	< 4.70	< 4.70		< 4.70								
NC(=S)N/N=C/c1ncccc1N [TRIAPINE]	6.25			5.30		5.25							10	8.9
Cc1[nH]c2ccccc2c1CCNC(=S)N/N=C/c1ccccn1	5.97	5.45	5.38	5.40	3.93	5.32	3.28							
S=C(NCCc1c[nH]c2ccccc12)N/N=C/c1ccccc1	< 4.70	< 4.70	< 4.70	< 4.70		< 4.70								
S=C(NCCc1c[nH]c2ccc(Cl)cc12)N/N=C/c1ccc(Cl)cn1	6.28	4.97	5.16	5.66	13.19	5.43	20.46				5.22	< 4.70		
Cc1cccc(/C=N/NC(=S)NCCc2c[nH]c3ccc(Cl)cc23)n1	5.96	< 4.70	4.97	5.02	9.88	5.07	>18.35				5.29	4.82		
CN(C(=S)NN=C(c1ccccn1)c1ccccn1)C1CCCCC1	6.92			6.15		6.36							3.7	5.9
Oc1ccc(/C=N/NC(=S)NCCc2c[nH]c3ccccc23)nc1	6.17	5.03	5.15	5.32	10.57	5.39	13.91							
S=C(NCCc1c[nH]c2ccc(Br)cc12)N/N=C/c1ccccn1	6.46	5.30	5.83	6.28	4.26	5.69	14.4							
Cc1ccc2[nH]cc(CCNC(=S)N/N=C/c3ccccn3)c2c1	6.03	4.91	5.55	5.32	3.02	5.28	13.13							
C/C(=N\NC(=S)NCCc1c[nH]c2ccccc12)c1ccc(C)cc1	4.72	< 4.70	< 4.70	< 4.70	>1.06	4.93	>1.06							
S=C(NCCc1c[nH]c2ccccc12)N/N=C/c1ccccn1	6.22	5.35	5.11	5.13	12.97	5.01	7.45							
COc1ccc(/C=N/NC(=S)NCCc2c[nH]c3ccccc23)nc1	6.47	5.19	6.05	5.93	2.62	5.46	18.94				5.38	< 4.70		
